Key:
Caco-2 = assay: Antiproliferative activity against human Caco-2 cells after 48 hrs by MTT assay; format: functional, cell-based; settings: Caco-2, 48 h
Method in brief: (§1)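 Cells in exponential growth harvested and seeded at 1 ×10⁴ cells/well, incubated 24 h at 37 °C, then exposed to a range of compound concentrations for 48 h. Viability read by MTT; IC₅₀ derived from dose-dependent growth inhibition.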

A549 = assay: Antiproliferative activity against human A549 cells after 48 hrs by MTT assay; format: functional, cell-based; settings: A549, 48 h; method in brief: as §1
A-375 = assay: Antiproliferative activity against human A375 cells after 48 hrs by MTT assay; format: functional, cell-based; settings: A-375, 48 h
HeLa = assay: Antiproliferative activity against human HeLa cells after 48 hrs by MTT assay; format: functional, cell-based
SMMC-7721 = assay: Antiproliferative activity against human SMMC7721 cells after 48 hrs by MTT assay; format: functional, cell-based; settings: SMMC-7721, 48 h
PANC-1 = assay: Antiproliferative activity against human PANC1 cells after 48 hrs by MTT assay; format: functional, cell-based; settings: PANC-1, 48 h
HT-29 = assay: Antiproliferative activity against human HT-29 cells after 48 hrs by MTT assay; format: functional, cell-based; settings: HT-29, 48 h
MCF7 = assay: Antiproliferative activity against human MCF7 cells after 48 hrs by MTT assay; format: functional, cell-based; settings: MCF7, 48 h
[1] = Antiproliferative activity against human ECV304 cells after 48 hrs by MTT assay; format: cell-based; settings: ECV-304, 48 h; method in brief: as §1
HEK293 = assay: Antiproliferative activity against human HEK293 cells overexpressing EGFR after 48 hrs by MTT assay; format: cell-based; settings: HEK293, 48 h; method in brief: as §1
A-431 = assay: Antiproliferative activity against human A431 cells abnormally expressing EGFR after 48 hrs by MTT assay; format: functional, cell-based; settings: A-431, 48 h; method in brief: as §1

| Compound | IC50 (Caco-2) [µM] | IC50 (A549) [µM] | IC50 (A-375) [µM] | IC50 (HeLa) [µM] | IC50 (SMMC-7721) [µM] | IC50 (PANC-1) [µM] | IC50 (HT-29) [µM] | IC50 (MCF7) [µM] | IC50 [1] [µM] | IC50 (HEK293) [µM] | IC50 (A-431) [µM] |
| --- | --- | --- | --- | --- | --- | --- | --- | --- | --- | --- | --- |
| CNC(=O)c1ccc(OC)c(OCCN2CCOCC2)c1-c1c(C(=O)NC)ccc(OC)c1OCC(=O)Nc1ccc(F)c(Cl)c1 | 3310 | 194 | 25.1 | 100 | 194 | 110 | 44.7 | 60.4 | – | – | – |
| CNC(=O)c1ccc(OC)c(OCCN2CCNCC2)c1-c1c(C(=O)NC)ccc(OC)c1OCC(=O)Nc1ccc(F)c(Cl)c1 | – | – | – | – | 126 | – | 47.2 | – | – | – | – |
| COC(=O)c1cc(OC(=O)c2ccc(OC)c(O)c2)c(OC)cc1CCN(C)C | 110 | 453 | – | – | – | – | – | – | – | – | – |
| COC(=O)c1cc(OC(=O)c2ccc(OC)c(O)c2)c(OC)cc1CCNc1ccc(F)c(Cl)c1 | – | 180 | – | – | – | – | – | – | 61 | – | – |
| CNC(=O)c1ccc(OC)c(O)c1-c1c(C(=O)NC)ccc(OC)c1O | 104 | 64.7 | 106 | 97.6 | 95.7 | 217 | 200 | – | 113 | 88 | 104 |
| COc1ccc2c(=O)oc3c(OC)cc(CCN(C)C)c4c(=O)oc1c2c34 [TASPINE] | 153 | 4.18 | – | – | – | – | – | – | 22.3 | 16 | 11.2 |

Continued, in another order:

| IC50 (Caco-2) [µM] | IC50 (A549) [µM] | IC50 (A-375) [µM] | IC50 (HeLa) [µM] | IC50 (SMMC-7721) [µM] | IC50 (PANC-1) [µM] | IC50 (HT-29) [µM] | IC50 (MCF7) [µM] | Compound | IC50 [1] [µM] | IC50 (HEK293) [µM] | IC50 (A-431) [µM] |
| --- | --- | --- | --- | --- | --- | --- | --- | --- | --- | --- | --- |
| 3100 | 111 | – | – | – | – | – | – | COC(=O)c1cc(OC(=O)c2cc(O)c(OC)cc2CCN(C)C)ccc1OC | – | – | – |
| 167 | 241 | 242 | 117 | 124 | 159 | 133 | 123 | CNC(=O)c1ccc(OC)c(OCCN(C)C)c1-c1c(C(=O)NC)ccc(OC)c1OCC(=O)Nc1ccc(F)c(Cl)c1 | 57.2 | – | – |
| 20.3 | 73.5 | 217 | 53.4 | 109 | 191 | 214 | 109 | CNC(=O)c1ccc(OC)c(O)c1-c1c(C(=O)NC)ccc(OC)c1OCC(=O)Nc1ccc(F)c(Cl)c1 | 72.2 | – | – |
| 75.9 | 259 | 174 | 415 | 78.2 | 166 | 122 | 83.7 | CNC(=O)c1ccc(OC)c(O)c1-c1c(C(=O)NC)ccc(OC)c1OCCN1CCOCC1 | 1360 | 116 | 75.9 |
| 52.5 | 158 | – | – | – | – | – | – | COC(=O)c1cc(OC(=O)c2ccc(OC)c(O)c2)c(OC)cc1CCN1CCOCC1 | 2.67 | – | – |
